20 compounds from ChEMBL document CHEMBL1135932, “5'-Deoxy congeners of 9-(3-amido-3-deoxy-beta-D-xylofuranosyl)-N(6)-cyclopentyladenine: new adenosine A(1) receptor antagonists and inverse agonists” (J Med Chem, 2002) can be followed below.

Assay [1] concerns the target T1, Adenosine receptor A1 (Rattus norvegicus, UniProt P25099).
T1 sequence (P25099 whole entry): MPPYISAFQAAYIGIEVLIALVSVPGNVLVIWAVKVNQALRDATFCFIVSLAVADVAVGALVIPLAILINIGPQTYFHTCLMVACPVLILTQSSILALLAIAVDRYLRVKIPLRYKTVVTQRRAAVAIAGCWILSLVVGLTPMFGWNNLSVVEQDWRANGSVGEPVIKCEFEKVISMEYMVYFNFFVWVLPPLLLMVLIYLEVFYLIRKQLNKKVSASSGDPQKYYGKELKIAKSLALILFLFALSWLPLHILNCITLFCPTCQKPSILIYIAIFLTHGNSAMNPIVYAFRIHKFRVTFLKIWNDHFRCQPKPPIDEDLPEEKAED
As to the kind of experiment: Binding affinity at rat Adenosine A1 receptor in the absence of GTP. The gist of the method: (§1)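 GTP shift taken from these two Ki values. Done only for compounds giving >50% radioligand displacement at 10⁻⁶ M. At least three independent experiments in duplicate.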

Assay [2] addresses T2, Adenosine receptor A1 (Homo sapiens, UniProt P30542).
T2 sequence (P30542 whole entry): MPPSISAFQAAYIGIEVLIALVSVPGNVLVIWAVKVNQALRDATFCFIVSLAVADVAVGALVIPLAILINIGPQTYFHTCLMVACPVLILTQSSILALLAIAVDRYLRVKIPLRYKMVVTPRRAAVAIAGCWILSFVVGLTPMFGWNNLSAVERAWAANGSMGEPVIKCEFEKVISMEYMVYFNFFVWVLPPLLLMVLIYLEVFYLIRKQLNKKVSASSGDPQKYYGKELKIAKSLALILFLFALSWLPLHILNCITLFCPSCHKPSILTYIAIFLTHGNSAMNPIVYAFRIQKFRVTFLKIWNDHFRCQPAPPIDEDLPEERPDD
Put plainly: Binding affinity at human Adenosine A1 receptor expressed in CHO cells. The class given is cell-based. In outline: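 Membranes from CHO cells stably expressing human A1 receptor (~3 pmol/mg protein), 6 μg, incubated 1 h at 25 °C in 50 mM Tris HCl pH 7.4 with ~1.6 nM [³H]DPCPX and increasing test concentrations. Stopped by dilution in ice-cold buffer, then filtration. At least three independent experiments in duplicate.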

In assay [3] the target is T1, Adenosine receptor A1. Put plainly: Binding affinity at rat Adenosine A1 receptor in the presence of GTP. The gist of the method:
as §1

The target in assay [4] is T3, Adenosine receptor A1 (Homo sapiens) (UniProt P30542).
T3 sequence (whole entry): T2 sequence (P30542 whole entry)
As to the kind of experiment: Forskolin-induced cAMP production at human Adenosine A1 receptor. The class given is functional. In outline:
(§2)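 Human A1-expressing CHO cells seeded at 2 × 10⁵ cells/well. Next day, 30 min at 37 °C in Hepes-buffered medium pH 7.4 with adenosine deaminase (5 U/mL), cilostamide (50 μM) and rolipram (50 μM). […] Expressed as % of forskolin.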
In general terms: Changes in cAMP serve as a functional read-out for many G protein-coupled receptors.

For assay [5], the target named is T3, Adenosine receptor A1 (Homo sapiens). As to the kind of experiment: Forskolin-induced cAMP production at human Adenosine A1 receptor receptor. The class given is functional. The gist of the method: as §2
For a further assay, the target named is Adenosine receptor A2a (Rattus norvegicus, UniProt P30543). As to the kind of experiment: Binding affinity at rat Adenosine A2A receptor. The gist of the method:
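Rat striatal membranes with [³H]ZM241385 as radioligand. At least three independent experiments in duplicate.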

The target of assay [6] is T4, Adenosine receptor A1 (Rattus norvegicus) (UniProt P25099).
T4 sequence (whole entry): T1 sequence (P25099 whole entry)
As to the kind of experiment: Percent displacement of radioligand at 10e-6 M from rat Adenosine A1 receptor. The gist of the method: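 Radioligand displacement by ligand at 10⁻⁶ M, using rat cortical membranes labelled with [³H]DPCPX.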

Assay [7] has as its target T3, Adenosine receptor A1 (Homo sapiens). As to the kind of experiment: Forskolin-induced cAMP production at human A1 adenosine receptor. The class given is functional. In outline:
as §2

Each structure is given as a SMILES string.

For orientation: Ki means a measure of affinity in units of concentration, obtained from inhibition or displacement.

Chain of Adenosine receptor A2a (P30543 whole entry): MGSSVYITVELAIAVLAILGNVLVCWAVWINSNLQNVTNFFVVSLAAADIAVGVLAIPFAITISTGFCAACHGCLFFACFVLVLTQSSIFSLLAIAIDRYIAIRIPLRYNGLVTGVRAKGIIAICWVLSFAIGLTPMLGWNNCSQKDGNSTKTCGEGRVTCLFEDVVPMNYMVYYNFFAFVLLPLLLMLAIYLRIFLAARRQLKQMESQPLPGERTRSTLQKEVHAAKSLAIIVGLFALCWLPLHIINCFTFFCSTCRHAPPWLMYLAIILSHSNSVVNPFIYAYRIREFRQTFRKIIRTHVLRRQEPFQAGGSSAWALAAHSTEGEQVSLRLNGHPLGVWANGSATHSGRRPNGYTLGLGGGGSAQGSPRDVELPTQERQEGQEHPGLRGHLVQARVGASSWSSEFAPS

For the compound `O=C(CCCc1cccs1)N[C@@H]1[C@@H](O)[C@H](n2cnc3c(NC4CCCC4)ncnc32)O[C@@H]1CO`, the Ki at Adenosine receptor A1 [1] came to 67 nM; at Adenosine receptor A1 [2] it was 630 nM; on Adenosine receptor A1 [3], 46 nM. This compound showed a Production in assay [4] of 152%.

Turning to `O=C(N[C@@H]1[C@@H](O)[C@H](n2cnc3c(NC4CCCC4)ncnc32)O[C@@H]1CO)c1ccc2c(c1)OCO2`, the values for the Ki at Adenosine receptor A1 [1] and at Adenosine receptor A1 [2] were 102 nM and 443 nM, respectively. In addition, the Production in assay [4] is 126%.

`C[C@H]1O[C@@H](n2cnc3c(NC4CCCC4)ncnc32)[C@H](O)[C@H]1NC(=O)CCCc1cccs1`: the Ki stood at 55 nM at Adenosine receptor A1 [1], 419 nM on Adenosine receptor A1 [2] and 38 nM on Adenosine receptor A1 [3]. The compound further returned a Production in assay [4] of 148%.

As for `Cn1cnc2c(NC3CCCC3)ncnc21`, the inhibition constant Ki on Adenosine receptor A1 [1] worked out at 279 nM; on Adenosine receptor A1 [2], 1190 nM; on Adenosine receptor A1 [3] it was 259 nM. The Production in assay [5] is 139%.

For the compound `CC(C)c1ccc(C(=O)N[C@@H]2[C@@H](O)[C@H](n3cnc4c(NC5CCCC5)ncnc43)O[C@@H]2CO)cc1`, the values for the Ki at Adenosine receptor A1 [1] and on Adenosine receptor A2a were 171 nM and 437 nM, respectively.

In assay [4], `CCCn1c(=O)c2[nH]c(C3CCCC3)nc2n(CCC)c1=O` displayed a Production of 157%.

On to `Cc1ccc(C(=O)N[C@@H]2[C@@H](O)[C@H](n3cnc4c(NC5CCCC5)ncnc43)O[C@@H]2CO)cc1F`, for which the Ki on Adenosine receptor A1 [1] turned out to be 112 nM; at Adenosine receptor A1 [2], 773 nM. The Production in assay [4] came out at 135%.

With `C[C@H]1O[C@@H](n2cnc3c(NC4CCCC4)ncnc32)[C@H](O)[C@H]1NC(=O)c1ccc(F)c(Cl)c1`, the Displacement in assay [6] was found to be 44%.

Compound `CCc1ccc(C(=O)N[C@@H]2[C@@H](O)[C@H](n3cnc4c(NC5CCCC5)ncnc43)O[C@@H]2C)cc1` yielded a Ki at Adenosine receptor A1 [1] of 240 nM.

For the compound `Cc1ccc(C(=O)N[C@@H]2[C@@H](O)[C@H](n3cnc4c(NC5CCCC5)ncnc43)O[C@@H]2CO)cc1C`, the results for the inhibitory constant (Ki) on Adenosine receptor A1 [1], on Adenosine receptor A1 [2] and on Adenosine receptor A1 [3] were 24 nM, 137 nM and 17 nM, respectively. Further, the Production in assay [7] was 126%.

For the compound `Cc1ccc(C(=O)N[C@@H]2[C@@H](O)[C@H](n3cnc4c(NC5CCCC5)ncnc43)O[C@@H]2C)cc1F`, in assay [6], the Dispacement is 47%.

With `OC[C@H]1O[C@@H](n2cnc3c(NC4CCCC4)ncnc32)C[C@H]1O`, the Ki was determined as 110 nM at Adenosine receptor A1 [1] and 470 nM on Adenosine receptor A1 [3].

Compound `Cc1ccc(C(=O)N[C@@H]2[C@@H](O)[C@H](n3cnc4c(NC5CCCC5)ncnc43)O[C@@H]2C)cc1C` gave a Ki at Adenosine receptor A1 [1] of 236 nM.

`CC(C)c1ccc(C(=O)N[C@@H]2[C@@H](O)[C@H](n3cnc4c(NC5CCCC5)ncnc43)O[C@@H]2C)cc1` had a Ki at Adenosine receptor A1 [1] of 270 nM.

Consider `C[C@H]1O[C@@H](n2cnc3c(NC4CCCC4)ncnc32)[C@H](O)[C@H]1NC(=O)C1CCCC[C@H]1C(=O)c1cccs1` (some centres not stated), for which the Ki on Adenosine receptor A1 [1] is 98 nM; at Adenosine receptor A1 [2] it was 971 nM; on Adenosine receptor A1 [3] it was 70 nM. In assay [4], the Production was determined as 182%.

For `C[C@H]1O[C@@H](n2cnc3c(NC4CCCC4)ncnc32)[C@H](O)[C@H]1NC(=O)C1(c2ccccc2)CCCC1`, the values for the Ki at Adenosine receptor A1 [1] and at Adenosine receptor A1 [3] were 138 nM and 114 nM, respectively.

For `C[C@H]1O[C@@H](n2cnc3c(NC4CCCC4)ncnc32)[C@H](O)[C@H]1O`, the Ki is 70 nM at Adenosine receptor A1 [1] and 450 nM on Adenosine receptor A1 [3].

Regarding `C[C@H]1O[C@@H](n2cnc3c(NC4CCCC4)ncnc32)[C@H](O)[C@H]1NC(=O)CCCOc1ccccc1`, on Adenosine receptor A1 [1], the Ki was 473 nM.

As for `C[C@H]1O[C@@H](n2cnc3c(NC4CCCC4)ncnc32)[C@H](O)[C@H]1NC(=O)C1(c2ccccc2)CCCCC1`, the Ki on Adenosine receptor A1 [1] is 286 nM; at Adenosine receptor A1 [3], 210 nM.

As for `O=C(N[C@@H]1[C@@H](O)[C@H](n2cnc3c(NC4CCCC4)ncnc32)O[C@@H]1CO)c1ccc(F)c(Cl)c1`, the Ki on Adenosine receptor A1 [1] was found to be 78 nM; at Adenosine receptor A1 [2], 579 nM; at Adenosine receptor A1 [3], 54 nM. The Production in assay [4] was 125%.
